Measurements from PMC4547841 (Bioorganic & medicinal chemistry letters, 2013).
pIC50: −log10 of the molar value.

Columns and labels:
[1] = system: FKBP52; experiment: FKBP52 protein level in HeLa cell lysate, western blot; type: cell-based; details: n≥3
Summary of the method: (§1)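 HeLa cells treated with test compounds at two concentrations each (100nM and 1μM, or 5μM and 50μM). Cell lysates analysed by western blot. Bands quantitated by densitometry, normalized to GAPDH and to DMSO control. n≥3, mean±SEM.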

[2] = system: hsp90; experiment: Luciferase refolding assays; type: biochemical; details: 17-AAG 1 μM, SM145 50 μM (Figure 3); CA1 in Supplemental Figure S3
Summary of the method: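 Refolding of heat-denatured firefly luciferase, read as luciferase activity over time up to 2 h, in two systems: rabbit reticulocyte lysate, and a pure protein system with 1μM hsp70, 0.2μM hsp40, 0.1μM HOP and 0.5μM hsp90. Test compounds at 1μM or 50μM. n=3, mean±SEM.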

[3] = system: HSF1; experiment: HSF1 protein level in HeLa cell lysate, western blot; type: cell-based; details: 17-AAG 100 nM and 1 μM, normalized to GAPDH and DMSO control, n≥3
Summary of the method: as §1

[4] = system: glucocorticoid receptor (GR); experiment: Glucocorticoid receptor; type: cell-based; details: HeLa; 17-AAG 100 nM and 1 μM; n≥3
Summary of the method: as §1

[5] = system: hsp90 and FKBP51; experiment: TPR co-chaperone and hsp90 binding assay, FKBP51
Summary of the method: (§2)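 Binding of each TPR co-chaperone (Unc45, CHIP, TOM70, HOP, Cyp40, FKBP52, FKBP51) to hsp90 measured with increasing test compound, 0–5μM or 0–10μM depending on compound.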

[6] = system: HeLa cells; details: assay not described; HeLa treated at IC50 and ten-fold over IC50; ref [36]; cited from earlier work
[7] = system: hsp90; experiment: hsp90 protein level in HeLa cell lysate, western blot; type: cell-based; details: 17-AAG 100 nM and 1 μM, normalized to GAPDH and DMSO control, n≥3
Summary of the method: as §1

[8] = system: hsp90 and TOM70; experiment: TPR co-chaperone and hsp90 binding assay, TOM70
Summary of the method: as §2

[9] = system: hsp70; experiment: hsp70 protein level in HeLa cell lysate, western blot; type: cell-based; details: normalized to GAPDH and DMSO control, n≥3
Summary of the method: as §1

[10] = system: heat shock response; experiment: Heat shock response; type: cell-based; details: HeLa; 17-AAG 100 nM and 1 μM, CA1 and SM145 5 μM and 50 μM; hsp70, hsp90, HSF1 levels
[11] = system: FKBP51; experiment: FKBP51 protein level in HeLa cell lysate, western blot; type: cell-based; details: n≥3
Summary of the method: as §1

[12] = system: hsp90 and CHIP; experiment: TPR co-chaperone and hsp90 binding assay, CHIP; details: CA1 at 10 μM
Summary of the method: as §2

[13] = system: hsp90 and Unc45; experiment: TPR co-chaperone and hsp90 binding assay, Unc45; details: CA1 0–10 μM
Summary of the method: as §2

[14] = system: hsp90 and FKBP52; experiment: TPR co-chaperone and hsp90 binding assay, FKBP52; details: CA1 0–10 μM; some Figure 5 data marked * previously published, ref [31]
[15] = system: hsp90 and HOP; experiment: TPR co-chaperone and hsp90 binding assay, HOP; details: CA1 0–10 μM; some Figure 5 data marked * previously published, ref [31]
[16] = system: hsp90 and Cyp40; experiment: TPR co-chaperone and hsp90 binding assay, Cyp40; details: CA1 at 10 μM
Summary of the method: as §2

[17] = system: hsp90 and immunophilins; details: millimolar concentration; ref [28]; cited from earlier work
[18] = 17-AAG 100 nM and 1 μM, normalized to GAPDH, compared to DMSO

SMILES: C=CCNC1=C2C[C@@H](C)C[C@H](OC)[C@H](O)[C@@H](C)/C=C(\C)[C@H](OC(N)=O)[C@@H](OC)/C=C\C=C(/C)C(=O)NC(=CC1=O)C2=O [17-AAG]
- FKBP52 protein level, fold increase [1, 18]: ~ 4 fold
- luciferase activity over time [2]: reduce the luciferase activity over time
- HSF1 protein level, fold increase [3]: ~4 fold
- GR protein level [4]: no change
- inhibition of FKBP51 binding to hsp90 ([5]; 17-AAG at 5 μM): only partially inhibits
- pIC50 [6]: ~7.00
- hsp90 protein level, fold increase [7]: ~3 fold
- inhibition of TOM70 binding to hsp90 ([8]; 17-AAG at 5 μM): only partially inhibits
- hsp70 protein level, fold increase ([9]; 17-AAG 100 nM and 1 μM): ~ 2.5 fold
- heat shock response triggered [10]: triggering the heat shock response
- FKBP51 protein level, fold increase [11, 18]: ~ 2 fold

SMILES: CO[C@H]1[C@H](OC(=O)c2ccc(C)[nH]2)[C@H](O)[C@@H](Oc2ccc3c(O)c(NC(=O)c4c[nH]c(C(=O)Nc5c(O)c6ccc(O[C@H]7OC(C)(C)[C@@H](OC)[C@H](OC(=O)c8ccc(C)[nH]8)[C@@H]7O)c(C)c6oc5=O)c4C)c(=O)oc3c2C)OC1(C)C [CA1, coumermycin A1]
- FKBP52 protein level ([1]; CA1 at high concentrations, relative to control): slightly decreases
- luciferase activity over time [2]: reduce the luciferase activity over time
- inhibition of CHIP binding to hsp90 [12]: inhibiting
- effect on binding between hsp90 and Unc45 [13]: no impact
- effect on binding between hsp90 and FKBP51 ([5]; CA1 0–10 μM): no impact
- effect on binding between hsp90 and FKBP52 [14]: no impact
- effect on binding between hsp90 and HOP [15]: no impact
- inhibition of Cyp40 binding to hsp90 [16]: inhibiting
- inhibition of TOM70 binding to hsp90 ([8]; CA1 at 10 μM): inhibiting
- hsp70 protein level ([9]; 5 μM and 50 μM): maintenance of hsp70 protein levels
- heat shock response triggered [10]: the HSR was not triggered
- FKBP51 protein level ([11]; CA1 5 μM and 50 μM): little change

SMILES: CO[C@@H]1[C@@H](OC(N)=O)[C@@H](O)[C@H](Oc2ccc3c(O)c(NC(=O)c4ccc(O)c(CC=C(C)C)c4)c(=O)oc3c2C)OC1(C)C [novabiocin]
- disruption of immunophilins from binding to hsp90 [17]: disrupts immunophilins from binding to hsp90
